Experiments:
Rattus norvegicus [1] = organism: Rattus norvegicus; test: Inhibition of ribonucleotide reductase purified from rat Novikoff hepatoma assessed as inhibition of [3H]CDP to [3H]dCDP conversion after 40 mins
In short: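 Ribonucleotide reductase was partially purified from Novikoff hepatoma. The 0.34 mL mix held 3 µCi [3H]CDP (14–19 Ci/mmol), 3.3 mM ATP, 5.9 mM MgCl2, 8.8 mM Hepes pH 7.5, 15 mM DTT and 0.4–1.3 mg enzyme protein, incubated 40 min at 30 °C. Vehicle was water, ≤1% ethanol or 2% DMSO. Each inhibitor was tested at ≥3 concentrations, with actives repeated. ID50 was read from graphs.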

L1210 [2] = test: Antitumor activity against ip dosed mouse L1210 cells allografted in C6D2F1 mouse assessed as dose to achieve maximum life span administered for 8 days starting from day 1 of challenge; assay type: functional
In short: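 L1210 leukemia propagated in DBA/2 mice; diluted ascitic fluid (0.10 mL, 10^5 cells) injected ip into female C6D2F1 mice (~20 g) on day 0. Compounds given ip once daily for 8 days from day 1, generally three doses in the 100–1000 mg/kg range, 8 mice per dose; other doses per toxicity. Read-out: life span as T/C %.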

L1210 [3] = test: Antitumor activity against mouse L1210 cells allografted in C6D2F1 mouse at 100 to 1000 mg/kg, ip for 8 days starting from day 1 of challenge relative to control; settings: dose mg/kg 100-1000; route intraperitoneal
L1210 [4] = test: Antitumor activity against mouse L1210 cells allografted in C6D2F1 mouse at 500 mg/kg, ip for 8 days starting from day 1 of challenge relative to control; assay type: functional; settings: route intraperitoneal
L1210 [5] = test: Antitumor activity against mouse L1210 cells allografted in C6D2F1 mouse at 600 mg/kg, ip for 8 days starting from day 1 of challenge relative to control; assay type: functional; settings: route intraperitoneal
L1210 [6] = test: Antitumor activity against mouse L1210 cells allografted in C6D2F1 mouse at 300 mg/kg, ip for 8 days starting from day 1 of challenge relative to control; assay type: functional; settings: route intraperitoneal
L1210 [7] = test: Antitumor activity against mouse L1210 cells allografted in C6D2F1 mouse at 100 mg/kg, ip for 8 days starting from day 1 of challenge relative to control; assay type: functional; settings: route intraperitoneal
L1210 [8] = test: Antitumor activity against mouse L1210 cells allografted in C6D2F1 mouse at 400 mg/kg, ip for 8 days starting from day 1 of challenge relative to control; assay type: functional; settings: route intraperitoneal
L1210 [9] = test: Antitumor activity against mouse L1210 cells allografted in C6D2F1 mouse at 800 mg/kg, ip for 8 days starting from day 1 of challenge relative to control; assay type: functional; settings: route intraperitoneal
Mus musculus [10] = test: Toxicity in mouse L1210 cells allografted C6D2F1 mouse at 800 mg/kg, ip for 8 days measured on day 2; assay type: organism-based; parameters: dose 800 mg/kg, route intraperitoneal; settings: in vivo, 192 h
L1210 [11] = test: Antitumor activity against mouse L1210 cells allografted in C6D2F1 mouse at 139 mg/kg, ip bid at interval of 1 hr between each dosing for 8 days starting from day 1 of challenge relative to control; assay type: functional; settings: route intraperitoneal
In short: (§1)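 Mice were female C6D2F1 of about 20 g, inoculated ip on day 0 with 10^5 L1210 ascites cells grown in DBA/2 mice. Drug was given ip twice daily at 139 mg/kg per dose for 8 days, varying the interval between the two daily injections. Read-out is the T/C % of life span.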

L1210 [12] = test: Antitumor activity against mouse L1210 cells allografted in C6D2F1 mouse at 139 mg/kg, ip bid at interval of 3 hrs between each dosing for 8 days starting from day 1 of challenge relative to control; assay type: functional; settings: route intraperitoneal; in short: as §1
L1210 [13] = test: Antitumor activity against mouse L1210 cells allografted in C6D2F1 mouse at 139 mg/kg, ip bid at interval of 5 hrs between each dosing for 8 days starting from day 1 of challenge relative to control; assay type: functional; settings: route intraperitoneal; in short: as §1
L1210 [14] = test: Antitumor activity against mouse L1210 cells allografted in C6D2F1 mouse at 139 mg/kg, ip bid at interval of 7 hrs between each dosing for 8 days starting from day 1 of challenge relative to control; assay type: functional; settings: route intraperitoneal; in short: as §1
L1210 [15] = test: Antitumor activity against mouse L1210 cells allografted in C6D2F1 mouse at 200 mg/kg, ip for 8 days starting from day 1 of challenge relative to control; assay type: functional; settings: route intraperitoneal
Rattus norvegicus [16] = organism: Rattus norvegicus; test: Ratio of hydroxyurea ID50 to compound ID50 for ribonucleotide reductase purified from rat Novikoff hepatoma assessed as inhibition of [3H]CDP to [3H]dCDP conversion after 40 mins
L1210 [17] = test: Antitumor activity against mouse L1210 cells allografted in C6D2F1 mouse at 63 mg/kg, ip for 8 days starting from day 1 of challenge relative to control; assay type: functional; settings: route intraperitoneal
L1210 [18] = test: Antitumor activity against mouse L1210 cells allografted in C6D2F1 mouse at 75 mg/kg, ip for 8 days starting from day 1 of challenge relative to control; assay type: functional; settings: route intraperitoneal
L1210 [19] = test: Antitumor activity against mouse L1210 cells allografted in C6D2F1 mouse at 125 mg/kg, ip for 8 days starting from day 1 of challenge relative to control; assay type: functional; settings: route intraperitoneal
L1210 [20] = test: Antitumor activity against mouse L1210 cells allografted in C6D2F1 mouse at 320 mg/kg, ip for 8 days starting from day 1 of challenge relative to control; assay type: functional; settings: route intraperitoneal
L1210 [21] = test: Antitumor activity against mouse L1210 cells allografted in C6D2F1 mouse at 450 mg/kg, ip for 8 days starting from day 1 of challenge relative to control; assay type: functional; settings: route intraperitoneal
Mus musculus [22] = test: Toxicity in mouse L1210 cells allografted C6D2F1 mouse at 500 mg/kg, ip for 8 days measured on day 3; assay type: organism-based; parameters: dose 500 mg/kg, route intraperitoneal; settings: in vivo, 192 h
L1210 [23] = test: Antitumor activity against mouse L1210 cells allografted in C6D2F1 mouse at 700 mg/kg, ip for 8 days starting from day 1 of challenge relative to control; assay type: functional; settings: route intraperitoneal
L1210 [24] = test: Antitumor activity against mouse L1210 cells allografted in C6D2F1 mouse at 1000 mg/kg, ip for 8 days starting from day 1 of challenge relative to control; assay type: functional; settings: route intraperitoneal

Row | Structure (SMILES) | ID50 (Rattus norvegicus [1]) [µM] | Activity (L1210 [2]) [mg/kg] | T/C (L1210 [3]) [%] | further results
1 | Nc1ccc(C(=O)NO)c(O)c1 | 200 | 1000 | 115 | 
2 | O=C(NO)c1ccccc1O [SALICYLHYDROXAMIC ACID] | 150 | 500 | 147 | 
3 | O=C(NO)c1ccccc1 [BENZOHYDROXAMATE] | 400 | 500 | 144 | 
4 | Nc1cccc(C(=O)NO)c1 | 350 | 500 | 110 | 
5 | O=C(NO)c1cc(O)ccc1O | 200 | 300 | 130 | 
6 | Nc1ccc(C(=O)NO)cc1N | 40 | 300 | 140 | 
7 | O=C(NO)c1ccc(O)c(O)c1 | 30 | 600 | 203 | T/C (L1210 [4]): 184%; T/C (L1210 [5]): 203%; T/C (L1210 [6]): 156%; T/C (L1210 [7]): 125%; T/C (L1210 [8]): 154%; T/C (L1210 [9]): 28%; Activity (Mus musculus [10]): Toxic
8 | O=C(NO)c1cc(O)c(O)c(O)c1 | 10 | 400 | 153 | T/C (L1210 [11]): 151%; T/C (L1210 [12]): 168%; T/C (L1210 [13]): 189%; T/C (L1210 [14]): 172%; T/C (L1210 [15]): 147%; T/C (L1210 [7]): 125%; T/C (L1210 [8]): 153%; T/C (L1210 [9]): 56%
9 | O=C(NO)c1ccc(O)c(O)c1O | 3.5 | 125 | 130 | Ratio (Rattus norvegicus [16]): 140; T/C (L1210 [15]): 108%; T/C (L1210 [6]): 92%; T/C (L1210 [17]): 111%; T/C (L1210 [18]): 109%; T/C (L1210 [19]): 130%; T/C (L1210 [20]): 46%
10 | O=C(NO)c1cccc(O)c1O | 8 | 200 | 136 | T/C (L1210 [15]): 136%; T/C (L1210 [4]): 100%; T/C (L1210 [6]): 107%; T/C (L1210 [21]): 103%; Activity (Mus musculus [22]): Toxic
11 | Nc1ccc(C(=O)NO)cc1 | 150 | 500 | 162 | 
12 | O=C(NO)c1cccc(O)c1 | 350 | 500 | 177 | T/C (L1210 [15]): 123%; T/C (L1210 [4]): 177%; T/C (L1210 [5]): 156%; T/C (L1210 [23]): 148%; T/C (L1210 [24]): 68%
13 | O=C(NO)c1ccc(O)cc1O | 250 | 500 | 142 | 
14 | O=C(NO)c1c(O)cccc1O | 100 |  |  | 
15 | Nc1ccccc1C(=O)NO | 120 | 500 | 150 | 
16 | NC(=O)NO [HYDROXYUREA] | 500 | 2500 | 162 | 
17 | O=C(NO)c1cc(O)cc(O)c1 | 400 | 1000 | 152 | 
18 | O=C(NO)c1ccc(O)cc1 | 250 | 400 | 124 | 
